These results are taken from PubChem BioAssay.

The structures appear in SMILES notation. The source made the active and inactive calls. Unless noted, no stated cut-off is given here; in the data, active means inhibition above about 31%; inactive means the rest.

What is called viability is a read-out of living cells in per cent, often relative to untreated cells. Broadly, the inhibition is the relative decrease from the control value, in per cent.

Assay [1] can be described thus: HUVEC growth inhibition – cell-based, human, primary screen (AID 575;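 active means viability at or below 30% in both replicate assays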;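 further: 100% = median of untreated cell wells with 0.1% DMSO on each plate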). Particulars: HUVEC proliferation, CellTiter-Glo luminescence, 72 h; at 10 µM; stronger effect = lower value. A digest of the protocol:
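Assay system: Primary human umbilical vein endothelial cells | Quantity: 1250 cells per well | Medium: Supplemented EBM, 2% fetal bovine serum | Detection: CellTiter-Glo luminescence measuring cellular ATP | Read-out: % viability vs DMSO wells | Plate: Collagen-coated 384-well format | Times: 72 h exposure, 37 °C, 5% CO2, 30 min RT equilibration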
For orientation: ATP-based viability assays read luminescence as a measure of living cells.

A short description of assay [2]: H69AR cell proliferation blockers – human, duplicate replicates, primary screen (AID 580;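 active means viability at or under a set limit in both replicates, limit being median viability minus 3 SD, cut at about 48% in these data, passing the limit was not always enough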;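 further: 100% = mean luminescence of untreated wells and 0% = no signal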). Particulars: H69AR lung tumor cells viability, ATP luminescence, 72 h; at 10 µM; stronger effect = lower value.
Assay [3] is described as follows: MRP1 drug-resistance reversers in H69AR cells – cell-based, doxorubicin co-treatment, pilot screen (AID 601;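 active means viability loss from added drug above about 55%, and viability with drug at most 40%, in both replicates, limit read from the data, passing the limit was not always enough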). The conditions noted are these: CellTiter-Glo, 72 h, at 10 µM; for differential viability (reversal): stronger effect = higher value.
Assay [4] can be described thus: yeast transport mutant growth inhibition pilot in 384-well plates, post-Golgi transport modulator project (AID 636). The conditions noted are these: absorbance 615 nm, about 18 h, stronger effect = higher value.
Assay [5] in a line: growth suppression of yeast trafficking mutant, preliminary HTS, modulators of trafficking downstream of Golgi apparatus project, 1536-format plate, OD 615 nm (AID 637; in the data active means inhibition above about 30%). The conditions noted are these: yeast transport mutant growth, absorbance 615 nm, 18 h; stronger effect = higher value.
The mark [6] stands for this setting: H69AR cells + 2 uM doxorubicin, measured here: viability with 2 uM doxorubicin, stronger effect = lower value.
[7] abbreviates: H69AR cells, compound alone cytotoxicity.

Regarding `O=P1(O)C=C(c2ccccc2)NC(c2ccccc2)=C1`, the viability is 108% (inactive) in assay [1], 91.7% (inactive) in assay [2], 96.1% in assay [3] (setting [6]) and 91.7% in assay [3] (setting [7]). The differential viability (reversal) in assay [3] (H69AR cells + 2 uM doxorubicin) was -4.4% (inactive). Further, the inhibition in assay [4] was -4.93% (inactive); in assay [5] it was 0.48% (inactive).

As to `O=C(CCCCn1c(=O)[nH]c2ccsc2c1=O)NCc1cccnc1`, the viability in assay [1] was 96.3% (inactive); in assay [2], 99.1% (inactive); in assay [3] (setting [6]) it was 97.1%; in assay [3] (setting [7]), 99.1%. Further, the differential viability (reversal) in assay [3] (H69AR cells + 2 uM doxorubicin) is 2.01% (inactive). In addition, the inhibition was -1.18% (inactive) in assay [4] and -0.63% (inactive) in assay [5].

Take `CC(=O)N1C(=O)c2cccc3cccc(c23)C(=O)N1C(C)=O`: the viability was 96.1% (inactive) in assay [1], 91.8% (inactive) in assay [2], 93% in assay [3] (setting [6]) and 91.8% in assay [3] (setting [7]). Moreover, the differential viability (reversal) in assay [3] (H69AR cells + 2 uM doxorubicin) was -1.27% (inactive). The inhibition in assay [4] is -1.05% (inactive); in assay [5], -1.43% (inactive).

As to `CCn1cnc2cc(NCc3cccc(OC)c3O)ccc21`, the viability in assay [1] was 99.3% (inactive); in assay [2], 92.3% (inactive); in assay [3] (setting [6]), 86.3%; in assay [3] (setting [7]), 92.3%. Further, in assay [3] (H69AR cells + 2 uM doxorubicin), the differential viability (reversal) was 5.97% (inactive). Further, the inhibition is -4.47% (inactive) in assay [4] and 0.32% (inactive) in assay [5].

Regarding `O=C(Nc1ccc(S(=O)(=O)Nc2ccc(Cl)cc2)cc1)C1CCCO1` (configuration not stated), the viability in assay [1] was 62% (inactive); in assay [2], 90.2% (inactive); in assay [3] (setting [6]), 89.3%; in assay [3] (setting [7]) it was 90.2%. Moreover, the differential viability (reversal) in assay [3] (H69AR cells + 2 uM doxorubicin) is 0.92% (inactive). Moreover, the inhibition in assay [4] is -6% (inactive); in assay [5], -5.4% (inactive).

Take `CC(OC1=CC(=O)CCC1)C(=O)c1ccccc1` (configuration not stated): the viability in assay [1] is 102% (inactive); in assay [2] it was 108% (inactive); in assay [3] (setting [6]) it was 89.8%; in assay [3] (setting [7]), 108%. For the same molecule, in assay [3] (H69AR cells + 2 uM doxorubicin), the differential viability (reversal) was 18% (inactive). Moreover, the inhibition was -2.6% (inactive) in assay [4] and -0.48% (inactive) in assay [5].

Regarding `COc1ccc(CCN2C(=O)C3C4C=CC(C4)C3C2=O)cc1OC` (configuration not stated), the viability in assay [1] was 97.7% (inactive); in assay [2], 99.8% (inactive); in assay [3] (setting [6]) it was 94.8%; in assay [3] (setting [7]) it was 99.8%. In addition, in assay [3] (H69AR cells + 2 uM doxorubicin), the differential viability (reversal) was 5.05% (inactive). In addition, the inhibition is -6.71% (inactive) in assay [4] and -4.44% (inactive) in assay [5].

As for `CCOc1ccc(OCc2cccc(C(=O)N3CCOCC3)c2)cc1`, the viability was 83.9% (inactive) in assay [1], 94.5% (inactive) in assay [2], 94.2% in assay [3] (setting [6]) and 94.5% in assay [3] (setting [7]). For the same molecule, the differential viability (reversal) in assay [3] (H69AR cells + 2 uM doxorubicin) is 0.305% (inactive). Further, the figures for the inhibition in assay [4] and in assay [5] were -5.87% (inactive) and 2.7% (inactive), respectively.

Consider `COc1ccccc1NC(=O)N1c2ccc(F)cc2CCC1C` (configuration not stated), for which the viability in assay [1] is 83.3% (inactive); in assay [2], 99% (inactive); in assay [3] (setting [6]), 84%; in assay [3] (setting [7]), 99%. The differential viability (reversal) in assay [3] (H69AR cells + 2 uM doxorubicin) was 15% (inactive). The figures for the inhibition in assay [4] and in assay [5] were -2.47% (inactive) and 3.02% (inactive), respectively.

For `CCC(=O)Nc1ccc(NC(=O)CSc2nnnn2C(C)C)cc1`, the viability is 111% (inactive) in assay [1], 93% (inactive) in assay [2], 89.8% in assay [3] (setting [6]) and 93% in assay [3] (setting [7]). For the same molecule, in assay [3] (H69AR cells + 2 uM doxorubicin), the differential viability (reversal) was 3.14% (inactive). For the same molecule, the inhibition in assay [4] is -3.82% (inactive); in assay [5], 4.13% (inactive).

Take `Cn1c(-c2ccc(F)cc2)cnc1NCc1ccccc1`: the viability was 108% (inactive) in assay [1], 66.2% (inactive) in assay [2], 81.6% in assay [3] (setting [6]) and 66.2% in assay [3] (setting [7]). For the same molecule, the differential viability (reversal) in assay [3] (H69AR cells + 2 uM doxorubicin) is -15.4% (inactive). The inhibition in assay [4] was -3.03% (inactive); in assay [5] it was 4.6% (inactive).

`CCCc1cc(=O)[nH]c(/N=C(\N)Nc2ccccc2)n1`: the viability in assay [1] was 80.8% (inactive); in assay [2] it was 82.4% (inactive); in assay [3] (setting [6]), 96.3%; in assay [3] (setting [7]), 82.4%. In addition, the differential viability (reversal) in assay [3] (H69AR cells + 2 uM doxorubicin) is -13.9% (inactive). Moreover, the inhibition in assay [4] was -0.13% (inactive); in assay [5] it was 3.49% (inactive).

For `Cc1cc(C)n(CCCNC(=O)c2ccc(S(=O)(=O)NCc3ccco3)cc2)n1`, the viability in assay [1] is 97.6% (inactive); in assay [2], 94.2% (inactive); in assay [3] (setting [6]) it was 86.9%; in assay [3] (setting [7]), 94.2%. The differential viability (reversal) in assay [3] (H69AR cells + 2 uM doxorubicin) is 7.31% (inactive). The inhibition is -3.77% (inactive) in assay [4] and 3.17% (inactive) in assay [5].

For the molecule `Cc1cccc(-n2ncc3c(NCc4ccccn4)ncnc32)c1`, the viability was 97.5% (inactive) in assay [1], 89.6% (inactive) in assay [2], 87.8% in assay [3] (setting [6]) and 89.6% in assay [3] (setting [7]). For the same molecule, the differential viability (reversal) in assay [3] (H69AR cells + 2 uM doxorubicin) is 1.75% (inactive). Moreover, the inhibition is -1.17% (inactive) in assay [4] and -4.6% (inactive) in assay [5].

In the case of `CCS(=O)(=O)N1CCCC(C(=O)NCCc2ccc(OC)c(OC)c2)C1` (configuration not stated), the viability in assay [1] is 101% (inactive); in assay [2], 104% (inactive); in assay [3] (setting [6]), 94.5%; in assay [3] (setting [7]), 104%. Moreover, in assay [3] (H69AR cells + 2 uM doxorubicin), the differential viability (reversal) is 9.14% (inactive). Besides, the inhibition was 1.07% (inactive) in assay [4] and -0.95% (inactive) in assay [5].

For `O=C(CSc1nnc2c3cc(F)ccc3nc(-c3ccccc3)n12)N1CCOCC1`, the viability in assay [1] is 77% (inactive); in assay [2] it was 72.6% (inactive); in assay [3] (setting [6]), 72.5%; in assay [3] (setting [7]), 72.6%. In assay [3] (H69AR cells + 2 uM doxorubicin), the differential viability (reversal) was 0.06% (inactive). The inhibition is 0.27% (inactive) in assay [4] and 1.59% (inactive) in assay [5].

With `O=C(c1ccc2c(c1)OCO2)N1CCNc2ccccc2C1`, the viability in assay [1] was 90.4% (inactive); in assay [2] it was 99.6% (inactive); in assay [3] (setting [6]), 87.7%; in assay [3] (setting [7]) it was 99.6%. Besides, the differential viability (reversal) in assay [3] (H69AR cells + 2 uM doxorubicin) is 11.9% (inactive). Further, the inhibition in assay [4] was 0.65% (inactive); in assay [5] it was 3.17% (inactive).

For the molecule `CN(c1cccc(NC(=O)COc2ccccc2)c1)S(C)(=O)=O`, the viability in assay [1] was 108% (inactive); in assay [2], 96% (inactive); in assay [3] (setting [6]), 99%; in assay [3] (setting [7]), 96%. Also, the differential viability (reversal) in assay [3] (H69AR cells + 2 uM doxorubicin) was -3.07% (inactive). For the same molecule, the figures for the inhibition in assay [4] and in assay [5] were 4.47% (inactive) and 0.32% (inactive), respectively.

On to `CSc1nnc(-c2cnccn2)n1C`, for which the viability is 107% (inactive) in assay [1], 90.7% (inactive) in assay [2], 89.7% in assay [3] (setting [6]) and 90.7% in assay [3] (setting [7]). Further, the differential viability (reversal) in assay [3] (H69AR cells + 2 uM doxorubicin) is 0.99% (inactive). The inhibition in assay [4] was -0.39% (inactive); in assay [5], 4.92% (inactive).

Take `CC(=O)Nc1ccc2nc(-c3cccnc3)[nH]c2c1`: the viability in assay [1] is 98.6% (inactive); in assay [2] it was 80.7% (inactive); in assay [3] (setting [6]), 92%; in assay [3] (setting [7]), 80.7%. Also, the differential viability (reversal) in assay [3] (H69AR cells + 2 uM doxorubicin) was -11.3% (inactive). Further, the inhibition is 3.51% (inactive) in assay [4] and 11.1% (inactive) in assay [5].

With `Cn1c(SCc2c(F)cccc2Cl)nnc1-c1cccs1`, the viability in assay [1] was 112% (inactive); in assay [2], 87.9% (inactive); in assay [3] (setting [6]), 77.6%; in assay [3] (setting [7]), 87.9%. The differential viability (reversal) in assay [3] (H69AR cells + 2 uM doxorubicin) was 10.2% (inactive). The inhibition in assay [4] is -1.33% (inactive); in assay [5], -5.87% (inactive).
